Screens from PubChem.
TbHK1 inh – blocks Trypanosoma brucei hexokinase 1 activity | inhibition, % at 10 µM | recombinant TbHK1, G6PDH-coupled NADH A340 | AID 1430 | 220,000 compounds, 0.11% hits;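 active = inhibition of 50% or more in the single-dose primary screen; inactive = inhibition below 50%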
FXIa inh 1536 – inhibitors of human coagulation factor XIa | P03951 | purified FXIa, Boc-Glu-Ala-Arg-AMC fluorogenic substrate | inhibition, % at 5 µM | 220,000 compounds, 0.14% hits;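 active = inhibition of at least 40%; inactive = inhibition below 40%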;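 also: fluorescence of freed AMC excited at 355 nm; 0% = enzyme without compound and 100% = no enzyme blank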
thrombin 1536 – inhibitors of human thrombin; P00734; alpha-thrombin, Boc-VPR-AMC fluorogenic substrate cleavage; inhibition, % at 5 µM; 220,000 compounds, 0.26% hits; AID 1046;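 active = inhibition at or above 40%; inactive = inhibition below 40%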;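 also: 0% = enzyme with no compound and 100% = wells without enzyme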
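Test system: human alpha-thrombin protein / Dosing: one concentration per compound, 5 µM, with 0.2% DMSO / Medium: pH 7.5 Tris-saline with Tween 20 / Benchmarks: no-compound enzyme wells and no-enzyme blanks / Read-out basis: percent inhibition of thrombin substrate cleavage / Timing: reaction at room temperature / Measured by: fluorescence, ex 355 nm, em 460 nm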
hK5 inh – inhibitors of human kallikrein 5 | recombinant hK5, fluorogenic AMC substrate cleavage | inhibition, % at 5 µM | 210,000 compounds, 0.59% hits;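 active = inhibition of 40% or more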;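 also: 0% = enzyme controls without compound and 100% = no-enzyme blanks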
FXIIa inh – inhibitors of human coagulation factor XIIa. 220,000 compounds, 0.3% hits. purified FXIIa, Boc-QGR-AMC fluorogenic substrate, 2 h. P00748. inhibition, % at 5 µM; in the data active = inhibition above about 40%;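 also: 0% = enzyme with no compound and 100% = blank without enzyme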
Target sequence (P00748 20-372 limits assumed): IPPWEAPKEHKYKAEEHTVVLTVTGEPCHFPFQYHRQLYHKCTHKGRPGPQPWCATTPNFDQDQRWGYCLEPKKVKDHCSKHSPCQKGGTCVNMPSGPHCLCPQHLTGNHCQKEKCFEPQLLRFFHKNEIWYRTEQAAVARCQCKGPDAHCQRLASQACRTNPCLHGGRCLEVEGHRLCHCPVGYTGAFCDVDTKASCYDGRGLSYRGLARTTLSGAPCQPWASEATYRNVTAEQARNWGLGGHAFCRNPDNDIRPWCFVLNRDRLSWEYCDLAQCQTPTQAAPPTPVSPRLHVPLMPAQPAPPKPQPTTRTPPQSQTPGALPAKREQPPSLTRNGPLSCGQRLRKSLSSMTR
Target sequence (P00748 373-615 limits assumed): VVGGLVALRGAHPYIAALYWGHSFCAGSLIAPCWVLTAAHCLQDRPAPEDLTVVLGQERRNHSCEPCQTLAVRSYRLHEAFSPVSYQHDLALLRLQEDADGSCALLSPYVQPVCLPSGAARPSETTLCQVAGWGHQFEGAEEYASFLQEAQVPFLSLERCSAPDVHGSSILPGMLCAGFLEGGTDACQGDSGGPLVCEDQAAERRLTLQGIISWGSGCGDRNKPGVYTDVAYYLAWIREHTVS
* marks the source's active call; other numbers are inactive results; / = no result given. The list is not random: actives were taken first. Their share in the collection is about 1.1%.

SMILES	TbHK1 inh	FXIa inh 1536	thrombin 1536	hK5 inh	FXIIa inh
COCCN(C(=O)C1CC1)c1nnc(-c2ccc(C)cc2)s1	-1.2	33.6	0.6	-3.6	64.5*
O=C(c1cn[nH]c1)N1CCc2c([nH]c3ccccc23)C1c1c(F)cccc1Cl (centres undefined)	-3.7	0.3	2.2	75.1*	14.8
Cc1ccc2c(c1)C(=O)N(CCCCO)C2=O	-4.8	11.2	-1.9	-2.2	3.6
Cc1ccc(C(=O)NC(=O)CSc2ncccc2C(=O)O)cc1	-1.1	1.0	2.9	/	13.3
O=C(C1CCCCC1)N1CCC(c2nc3ccccc3[nH]2)CC1	3.6	-0.9	18.2	71.5*	13.1
CC(=O)NNC(=S)NC(=O)c1ccccc1	8.9	20.8	42.6*	8.0	42.0*
CCSc1nnc(NC(=O)c2ccco2)s1	-31.5	9.4	43.8*	32.8	-1.2
Cc1ccc(-c2[nH]nc3c2C(c2ccoc2)C(C#N)=C(N)O3)cc1C (centres undefined)	0.0	-4.9	-2.4	61.8*	-3.2
CCCn1c2c(c(O)c(C(=O)Nc3nccs3)c1=O)CCCC2	-21.6	-4.5	100.6*	32.6	14.8
COC(=O)Cc1c(C)nc2nc[nH]n2c1=O	-5.8	-3.0	14.3	53.8*	47.8*
CCOc1ccc(N(CC(=O)Nc2ccc3c(c2)OCCO3)S(=O)(=O)c2c(C)noc2C)cc1	7.5	19.4	20.7	29.8	40.8*
CCOC(=O)c1ccc(NC(=O)Nc2cccc(C)n2)cc1	2.4	45.0*	14.9	11.0	20.4
Cc1ccc(-n2c(C)cc(C(=O)CSc3nncs3)c2C)cc1	-0.7	7.0	55.5*	20.7	-4.5
CN(Cc1ccccc1)c1nc2c(c(=O)[nH]c(=O)n2C)n1CCSc1ncccn1	8.4	/	/	/	/
COc1ccc(C)cc1NC(=O)COC(=O)C1CCN(C(=O)c2ccc(Cl)cc2)CC1	7.2	49.3*	26.8	28.1	26.3
NC(=O)COc1c(-c2ccccc2)oc2ccccc2c1=O	-18.9	8.3	3.0	46.4*	15.7
O=[N+]([O-])c1cccc(CSc2nnc(Cc3ccccc3)n2-c2ccc(F)cc2)c1	2.0	1.4	-2.0	-10.9	3.2
COc1ccc(NC(=O)c2cccnc2N2CCCCC2)cc1	-11.9	8.2	2.1	-26.0	7.0
O=C(CCS(=O)(=O)c1cccc2nonc12)NCc1ccc(Cl)cc1	-4.3	-0.4	1.7	0.7	7.7
Cc1ccc(N=Nc2c(N)n(-c3ccccc3)[nH]c2=O)cc1	-3.9	17.6	21.8	40.4*	16.2
CCCn1cnc2cc(NCc3cccc(OC)c3O)ccc21	2.1	4.8	-2.5	-4.8	19.4
Cc1cc(C)n(C(=O)CNc2cccc(Cl)c2C)n1	2.7	5.1	4.6	46.0*	44.0*
COc1cc(=O)n2c(n1)SCCC2	10.8	1.8	2.1	-22.1	15.8
O=C(NCc1nnc(SCC(=O)N2CCCC2)o1)c1c(F)cccc1Cl	-6.4	-1.4	-1.8	-6.3	7.9
CCOc1ccc(NC(=O)CCC(=O)O)cc1	-1.7	4.0	-2.5	-0.8	14.4
SMILES	TbHK1 inh	FXIa inh 1536	thrombin 1536	hK5 inh	FXIIa inh
Cc1ccc2oc(NC(=O)N3CCOCC3)cc(=O)c2c1	-37.3	0.5	-0.9	2.8	80.0*
Cc1cc(C)n(C(=O)CNc2ccccc2Cl)n1	3.8	7.3	0.1	1.6	20.1
CCc1c(C)nc2ncnn2c1N1CCC(C(=O)Nc2ccccc2)CC1	-0.9	18.1	-5.9	-1.6	53.2*
O=C(NN=C1CCCC1)c1ccccc1OCc1ccc(Cl)cc1	12.4	51.8*	33.3	37.7	27.9
Cc1ccc(N/N=C(\C#N)C(=N)N2CCCCCC2)cc1	-19.6	-1.2	2.8	-12.1	3.9
Cc1ccc(-c2nc(CS(=O)(=O)CC(=O)N3CCc4ccccc4C3)c(C)o2)cc1	-2.8	35.6	-8.0	-0.6	50.9*
CCN(C(=O)CSc1ncnc2sc(C)c(C)c12)C1CCS(=O)(=O)C1 (centres undefined)	-2.4	-6.3	-7.7	1.6	-1.5
COc1ccc(CCNC(=O)C2CCC(CNS(=O)(=O)c3ccc(F)cc3)CC2)cc1OC (centres undefined)	2.6	-5.0	-7.7	-4.7	-0.5
COc1ccc(N2CCN(S(=O)(=O)c3ccc(C(=O)NC4CCCC4)cc3)CC2)cc1	1.4	8.1	-4.0	6.1	46.5*
C=CCNc1ncnc2c1cnn2-c1ccc(C)cc1C	-5.8	-4.8	-3.0	-7.6	3.0
CC1(C)Oc2ccc(C(=O)NC3CCCC3)cc2N(CC(=O)NC2CCCC2)C1=O	-1.8	20.0	1.1	10.2	63.7*
CCOC(=O)C1(Cc2ccccc2)CCCN(Cc2ccncc2)C1 (centres undefined)	-4.1	-8.1	-15.4	-5.7	-3.7
COc1ccc(C2C(C(=O)Nc3ccccc3OC)=C(C)Nc3ncnn32)cc1 (centres undefined)	1.5	20.3	25.0	45.4*	106.7*
COc1ccc([N+](=O)[O-])cc1NS(=O)(=O)c1ccc(Cl)c(C(=O)Nc2sc3c(c2C#N)CCCCC3)c1	-3.4	-3.3	1.7	12.4	1.7
OC1C2CN3CCN(C2)CC1(Cc1ccccc1)C3 (centres undefined)	-2.9	-0.7	-1.0	-4.3	10.0
O=C1CC(c2ccc(F)cc2)Sc2nc(C34CC5CC(CC(C5)C3)C4)nn21 (centres undefined)	6.5	7.0	4.8	-3.3	2.0
COc1ccc(C2=NO[C@@H]3C(=O)N(c4ccc(C)cc4C)C(=O)[C@H]23)cc1OC	-0.4	-7.1	-2.6	-13.8	0.3
O=C(Cn1nnc(-c2ccccc2)n1)OCc1csc(-c2ccccc2)n1	2.3	11.6	20.9	21.6	48.6*
COc1ccc(NCC(=O)Nc2cc(S(=O)(=O)N3CCOCC3)ccc2N2CCOCC2)c(OC)c1	-1.7	41.9*	16.5	24.4	34.7
O=S(NC1CCCCC1)C12CC3CC(CC(C3)C1)C2 (centres undefined)	-2.8	42.3*	2.8	-13.2	62.4*
CCOC(=O)c1sc(NC(=O)/C=C/c2cnn(C)c2C)c(C(=O)OCC)c1C	-16.1	0.2	47.0*	8.5	5.8
CC(O)CNCCCOc1ccc(Cl)cc1C(C)(C)C (centres undefined)	-8.1	-1.9	-2.8	/	3.6
COc1ccccc1CNC(=O)CSc1nc(C)cs1	-1.4	-2.9	-8.8	-1.0	5.0
O=C1C(Cl)=C(Nc2ccccc2)C(=O)c2ccccc21	-15.4	-3.6	-3.4	-15.1	9.2
Cc1cc(N(C)C)c(C#N)c(NCc2ccccc2)n1	-0.1	3.2	18.9	64.4*	27.0
CCn1nc(C)c([N+](=O)[O-])c1C(=O)NNC(=O)c1ccc(Cl)cc1	-8.3	-1.7	-2.5	20.1	2.8
O=C(Oc1ccc2ccccc2c1)c1ccco1	-6.9	3.9	24.4	17.0	28.8
